Results reported in ChEMBL document CHEMBL1130082, “5,6-Cis-penems: broad-spectrum anti-methicillin-resistant Staphylococcus aureus beta-lactam antibiotics” (1997).
In brackets after ≈: the same amount, converted by molar mass.

Columns and labels:
Type in all cases: functional
[1] = system: Bacillus subtilis; assay: Minimum inhibitory concentration was determined in heart infusion agar medium against Bacillus subtilis ATCC 6633
How it was run: (§1)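 Agar dilution on heart infusion agar, inoculum 10^6 cells/mL, incubated 24 h at 37 °C; the MIC is read as the lowest concentration that inhibits growth.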

[2] = system: Escherichia coli; assay: Minimum inhibitory concentration was determined in heart infusion agar medium against […] organism Escherichia coli KC-14/RGN 823; how it was run: as §1
[3] = system: Staphylococcus aureus; assay: Minimum inhibitory concentration was determined in heart infusion agar medium against Staphylococcus aureus(MRSA); how it was run: as §1
[4] = system: Klebsiella pneumoniae; assay: Minimum inhibitory concentration was determined in heart infusion agar medium against Klebsiella pneumoniae PCI 602; how it was run: as §1
[5] = system: Enterobacter cloacae; assay: Minimum inhibitory concentration was determined in heart infusion agar medium against […] organism Enterobacter cloacae NTCC9394; how it was run: as §1
[6] = system: Serratia marcescens; assay: Minimum inhibitory concentration was determined in heart infusion agar medium against Serratia marcescens IAM 1136; how it was run: as §1
[7] = system: Staphylococcus aureus; assay: Minimum inhibitory concentration was determined in heart infusion agar medium against Staphylococcus aureus 209P JC-1; how it was run: as §1
[8] = system: Escherichia coli; assay: Minimum inhibitory concentration was determined in heart infusion agar medium against Escherichia coli NIHJ JC-2; how it was run: as §1
[9] = system: Proteus vulgaris; assay: Minimum inhibitory concentration was determined in heart infusion agar medium against Proteus vulgaris GN 7919; how it was run: as §1
[10] = system: Pseudomonas aeruginosa; assay: Minimum inhibitory concentration was determined in heart infusion agar medium against Pseudomonas aeruginosa PAO-1; how it was run: as §1
[11] = system: Citrobacter freundii; assay: Minimum inhibitory concentration was determined in heart infusion agar medium against […] organism Citrobacter freundii GN7391; how it was run: as §1
[12] = system: Enterococcus faecalis; assay: Minimum inhibitory concentration was determined in heart infusion agar medium against Enterococcus faecalis ATCC 19433; how it was run: as §1

SMILES | MIC [1] [µg/mL] | MIC [2] [µg/mL] | MIC [3] [µg/mL] | MIC [4] [µg/mL] | MIC [5] [µg/mL] | MIC [6] [µg/mL] | MIC [7] [µg/mL] | MIC [8] [µg/mL] | MIC [9] [µg/mL] | MIC [10] [µg/mL] | MIC [11] [µg/mL] | MIC [12] [µg/mL]
CC[C@H](O)[C@@H]1C(=O)N2C(C(=O)[O-])=C(S[C@@H]3CCN(CC(=O)c4ccccc4)C3)S[C@H]12.[Na+] | < 0.025 | 0.78 | 3.13 | 0.1 | 0.39 | 1.56 | 0.1 | 0.2 | 0.78 | 6.25 | 6.25 | 0.78
CC[C@@H](O)[C@H]1C(=O)N2C(C(=O)[O-])=C([C@H]3CCCO3)S[C@H]12.[Na+] | 0.78 | 12.5 | > 100 | 12.5 | > 100 | > 100 | 0.78 | 100 | 25 | > 100 | > 100 | 25
CC(O)[C@H]1C(=O)N2C(C(=O)O)=C(SCCNC=N)C[C@H]12 (single isomer, unassigned) [IMIPENEM ANHYDROUS] | < 0.025 | 0.1 (≈ 0.334 µM) | > 100 | 0.2 (≈ 0.668 µM) | 0.2 (≈ 0.668 µM) | 0.78 (≈ 2.61 µM) | < 0.025 | 0.2 (≈ 0.668 µM) | 3.13 (≈ 10.5 µM) | 1.56 (≈ 5.21 µM) | 0.39 (≈ 1.3 µM) | 0.78 (≈ 2.61 µM)
C[C@@H](O)[C@H]1C(=O)N2C(C(=O)[O-])=C([C@H]3CCCO3)S[C@H]12.[Na+] [FAROPENEM SODIUM] | < 0.025 | 0.1 | > 100 | 0.2 | 1.56 | 6.25 | 0.05 | 0.1 | 3.13 | > 100 | 25 | 0.78
C[C@@H](O)[C@H]1C(=O)N2C(C(=O)O)=C([C@H]3CCCO3)S[C@H]12 [FAROPENEM] | 0.05 (≈ 0.175 µM) | 25 (≈ 87.6 µM) | 25 (≈ 87.6 µM) | 0.78 (≈ 2.73 µM) | 100 (≈ 350 µM) | 25 (≈ 87.6 µM) | 0.78 (≈ 2.73 µM) | 0.78 (≈ 2.73 µM) | 1.56 (≈ 5.47 µM) | > 100 | > 100 | 0.39 (≈ 1.37 µM)

The remaining molecules from weak to strong by MIC [1], led by results:

MIC [1] [µg/mL] | MIC [2] [µg/mL] | MIC [3] [µg/mL] | MIC [4] [µg/mL] | MIC [5] [µg/mL] | MIC [6] [µg/mL] | MIC [7] [µg/mL] | MIC [8] [µg/mL] | MIC [9] [µg/mL] | MIC [10] [µg/mL] | MIC [11] [µg/mL] | MIC [12] [µg/mL] | SMILES
0.2 | 50 | 12.5 | 6.25 | > 100 | 50 | 0.78 | 25 | 1.56 | 100 | > 100 | 0.2 | CC[C@H](O)[C@@H]1C(=O)N2C(C(=O)[O-])=C(c3ccccc3)S[C@H]12.[Na+]
0.05 | > 100 | 6.25 | 1.56 | > 100 | 25 | 0.39 | 3.13 | 1.56 | > 100 | > 100 | 0.39 | CC[C@H](O)[C@@H]1C(=O)N2C(C(=O)[O-])=C([C@H]3CCCO3)S[C@H]12.[Na+]
0.05 | 0.78 | 3.13 | 0.39 | 0.78 | 3.13 | 0.1 | 0.2 | 0.78 | 12.5 | 6.25 | 1.56 | CC[C@H](O)[C@@H]1C(=O)N2C(C(=O)[O-])=C(S[C@@H]3CCNC3)S[C@H]12.[Na+]
